Measurements as given in ChEMBL document CHEMBL1148955, “Chemical constituents from the Colombian medicinal plant Maytenus laevis” (2004).
Calls of active or inactive are those of the source. No cut-off for these calls is given here.

Tests used:
PBMC [1] = assay: Induction of IL12 production in human PBMC at 10 ug/ml after 48 hrs by ELISA; format: functional
Summary of the method: (§1)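 PBMCs were isolated from heparinized venous blood by Ficoll-Hypaque density gradient centrifugation. Cells were cultured at 1 × 10^6/mL in RPMI 1640 with 10% fetal calf serum, with or without compound at 1 or 10 µg/mL, for 48 h at 37 °C. Cytokines in the culture supernatants were measured by commercial ELISA kits.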

PBMC [2] = assay: Induction of IL12 production in human PBMC at 1 ug/ml after 48 hrs by ELISA; format: functional; summary of the method: as §1
PBMC [3] = assay: Induction of IL10 production in human PBMC at 10 ug/ml after 48 hrs by ELISA; format: functional, cell-based; summary of the method: as §1
PBMC [4] = assay: Induction of TNFalpha production in human PBMC at 10 ug/ml after 48 hrs by ELISA; format: functional; summary of the method: as §1
PBMC [5] = assay: Induction of IL4 production in human PBMC at 1 ug/ml after 48 hrs by ELISA; format: functional, cell-based; summary of the method: as §1
PBMC [6] = assay: Induction of IL10 production in human PBMC at 1 ug/ml after 48 hrs by ELISA; format: functional, cell-based; summary of the method: as §1
PBMC [7] = assay: Induction of IL4 production in human PBMC at 10 ug/ml after 48 hrs by ELISA; format: functional, cell-based; summary of the method: as §1
PBMC [8] = assay: Induction of IL6 production in human PBMC at 1 ug/ml after 48 hrs by ELISA; format: functional; summary of the method: as §1
PBMC [9] = assay: Induction of TNFalpha production in human PBMC at 1 ug/ml after 48 hrs by ELISA; format: functional; summary of the method: as §1
PBMC [10] = assay: Induction of IFN-gamma production in human PBMC at 1 ug/ml after 48 hrs by ELISA; format: functional, cell-based; summary of the method: as §1
PBMC [11] = assay: Induction of IFN-gamma production in human PBMC at 10 ug/ml after 48 hrs by ELISA; format: functional, cell-based; summary of the method: as §1
PBMC [12] = assay: Induction of IL6 production in human PBMC at 10 ug/ml after 48 hrs by ELISA; format: functional; summary of the method: as §1

| Compound | Activity (PBMC [1]) [pg/mL] | Activity (PBMC [2]) [pg/mL] | Activity (PBMC [3]) | Activity (PBMC [4]) [pg/mL] | Activity (PBMC [5]) | Activity (PBMC [6]) | Activity (PBMC [7]) | Activity (PBMC [8]) [pg/mL] | Activity (PBMC [9]) [pg/mL] | Activity (PBMC [10]) | Activity (PBMC [11]) | Activity (PBMC [12]) [pg/mL] |
| --- | --- | --- | --- | --- | --- | --- | --- | --- | --- | --- | --- | --- |
| C[C@H]1C(=O)CC[C@@H]2[C@]1(C)CC[C@H]1[C@@]2(C)CC[C@@]2(C)[C@@H]3CC(C)(C)CC[C@]3(CO)CC[C@]12C [CANOPHYLLOL] | 104.3 | 47.3 | inactive | 322.9 | inactive | inactive | inactive | 2579.3 | 132.5 | inactive | inactive | 2579.2 |
| CC(=O)OC[C@]12[C@H](OC(=O)c3ccccc3)[C@H](OC(C)=O)[C@@H]3[C@@H](OC(C)=O)[C@@]14O[C@@]3(C)COC(=O)c1cccnc1C(C)C(C)C(=O)O[C@@H]([C@H](OC(C)=O)[C@@H]2OC(=O)c1ccccc1)[C@]4(C)O (some centres undefined) [EBENIFOLINE E III] | <7.8 | <7.8 | inactive | <7.8 | inactive | inactive | inactive | <7.8 | <7.8 | inactive | inactive | <7.8 |
| CC1(C)[C@@H](O)CC[C@]2(C)[C@H]3CC=C4[C@H]5C[C@](C)(C(=O)O)CC[C@]5(C)CC[C@@]4(C)[C@]3(C)CC[C@@H]12 [EPIKATONIC ACID] | <7.8 | <7.8 | inactive | <7.8 | inactive | inactive | inactive | 16.2 | <7.8 | inactive | inactive | 22.9 |
| C[C@@H]1O[C@@H](O[C@@H]2[C@@H](O)[C@H](OCCc3ccc(O)c(O)c3)O[C@H](COC(=O)/C=C/c3ccc(O)c(O)c3)[C@H]2O)[C@H](O)[C@H](O)[C@H]1O [ISOACTEOSIDE] | <7.8 | <7.8 | inactive | <7.8 | inactive | inactive | inactive | 101.5 | <7.8 | inactive | inactive | 175.5 |
| CC(C)c1cc2c(cc1O)[C@@]1(C)CCC[C@](C)(C(=O)O)[C@@H]1CC2 [LAMBERTIC ACID] | <7.8 | <7.8 | inactive | <7.8 | inactive | inactive | inactive | 59.8 | <7.8 | inactive | inactive | 1454.4 |
| CC(=O)OC[C@]12[C@H](OC(C)=O)[C@H](OC(C)=O)[C@@H]3[C@@H](OC(C)=O)[C@@]14O[C@@]3(C)COC(=O)c1cccnc1C(C)C(C)C(=O)O[C@@H]([C@H](OC(C)=O)[C@@H]2OC(=O)c1ccccc1)[C@]4(C)O (some centres undefined) [MAYTEINE] | 14.7 | 14.3 | inactive | 24.6 | inactive | inactive | inactive | 1245.2 | 22 | inactive | inactive | 1576.2 |
| COc1c(O)cc(-c2oc3cc(O)cc(O)c3c(=O)c2O)cc1O [MEARNSETIN] | <7.8 | 14.3 | inactive | <7.8 | inactive | inactive | inactive | 783.6 | 31.3 | inactive | inactive | 203.4 |
| COc1c(O)cc([C@H]2Oc3c(c(O)cc(O)c3[C@H]3c4c(O)cc(O)cc4O[C@H](c4ccc(O)cc4)[C@@H]3O)C[C@H]2O)cc1O [OURATEAPROANTHOCYANIDIN A] | <7.8 | <7.8 | inactive | <7.8 | inactive | inactive | inactive | 28.1 | <7.8 | inactive | inactive | 174.4 |
| C[C@@H]1[C@@]23CC[C@H]4[C@@](C)(CC[C@@]5(C)[C@@H]6C[C@](C)(C(=O)O)CC[C@]6(C)CC[C@]45C)[C@@H]2CC[C@@]1(O)OC3 [SALASPERMIC ACID] | <7.8 | 21.6 | inactive | <7.8 | inactive | inactive | inactive | 857.3 | 54.5 | inactive | inactive | 109.6 |
| C[C@@H]1[C@H]2C3=CC[C@@H]4[C@@]5(C)CC[C@@H](O)C(C)(C)[C@@H]5CC[C@@]4(C)[C@]3(C)CC[C@@]2(C)[C@@H](O)C[C@H]1C(=O)O [TRIPTOCALLIC ACID A] | <7.8 | <7.8 | inactive | <7.8 | inactive | inactive | inactive | 705.7 | <7.8 | inactive | inactive | 10.6 |
| CC1(C)[C@H](O)CC[C@]2(C)[C@H]3CC=C4[C@@H]5C[C@](C)(C(=O)O)C[C@H](O)[C@]5(C)CC[C@@]4(C)[C@]3(C)CC[C@@H]12 [TRIPTOCALLIC ACID D] | <7.8 | <7.8 | inactive | <7.8 | inactive | inactive | inactive | 793.2 | <7.8 | inactive | inactive | <7.8 |
| CC1(C)C(=O)CC[C@]2(C)[C@H]3CC=C4[C@@H]5C[C@]6(C)C[C@@H](OC6=O)[C@]5(C)CC[C@@]4(C)[C@]3(C)CC[C@@H]12 [WILFORLIDE B] | <7.8 | <7.8 | inactive | <7.8 | inactive | inactive | inactive | 1477.6 | <7.8 | inactive | inactive | 451.1 |
